# Screens (PubChem)
# This is a sample that favours compounds with a hit; in the whole collection about 3.2% have one here.
# MEKK3 PB1 HTS: modulators (inhibitors or enhancers) of MEK5 binding to human MEKK3 PB1 domain | Q99759 | binding response (% of control), % at 10 µM | bead-based flow cytometry, Alexa488-MEK5 binding to MEKK3; actives lie on both sides; 0 = blocked by unlabeled MEK5, 100 = vehicle | AID 1529 | 290,000 tested, 1.4% active;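 active means binding response more than 3 SD above or below the average of its plate-row segment, actives on both sides; inconclusive means wells at one plate position flagged as instrument error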;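 further: Alexa488 bead fluorescence after subtracting the streptavidin-only scavenger bead signal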
# Target sequence (Q99759 whole entry, looked up, the tested form may be a part): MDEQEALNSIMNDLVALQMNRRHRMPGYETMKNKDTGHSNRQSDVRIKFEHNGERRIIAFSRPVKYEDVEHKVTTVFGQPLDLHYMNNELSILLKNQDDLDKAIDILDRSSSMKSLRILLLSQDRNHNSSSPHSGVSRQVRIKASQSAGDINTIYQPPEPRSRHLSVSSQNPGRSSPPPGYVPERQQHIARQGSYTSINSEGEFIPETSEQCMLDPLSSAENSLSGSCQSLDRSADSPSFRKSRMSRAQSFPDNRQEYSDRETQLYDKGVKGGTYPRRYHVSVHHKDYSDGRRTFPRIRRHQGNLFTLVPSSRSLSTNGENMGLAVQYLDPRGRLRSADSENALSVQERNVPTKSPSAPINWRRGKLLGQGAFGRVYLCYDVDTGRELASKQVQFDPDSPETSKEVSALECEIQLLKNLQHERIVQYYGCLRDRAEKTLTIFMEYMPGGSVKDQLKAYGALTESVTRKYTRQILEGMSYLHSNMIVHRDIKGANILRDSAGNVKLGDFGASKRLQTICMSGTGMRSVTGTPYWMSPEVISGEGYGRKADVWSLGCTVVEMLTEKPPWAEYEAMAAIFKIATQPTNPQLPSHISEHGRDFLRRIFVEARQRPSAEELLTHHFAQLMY
# DSG3 Ab inh: inhibitors of pemphigus antibody binding to human desmoglein-3. P32926. DSG3-coupled beads, scFv-anti-DSG3-GFP binding, flow cytometry; stronger effect = lower value. binding (percent of control), % at 10 µM. 310,000 tested, 0.48% active. AID 588358;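 active means binding more than 3 SD below its plate's average and above zero; inconclusive means below that plate limit but binding exactly zero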;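 further: hits lower antibody fragment binding to DSG3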
# MEKK2mut PB1 HTS: signal of MEK5 binding to mutant human MEKK2 PB1 domain; bead flow cytometry, Alexa488-MEK5 binding to MEKK2 mutant; percent response, % at 10 µM; 290,000 tested, 0.35% active; AID 1530; in the data active means percent response above about 24%, passing the limit was not always enough
# UBC13 inh: inhibitors of human UBC13 polyubiquitin chain formation. P61088. TR-FRET. inhibition, % at 20 µM. 330,000 tested, 0.47% active. AID 485273; in the data active means inhibition above about 45%, passing the limit was not always enough; inconclusive means no clear call, values can overlap the other calls
# Apaf1 inhib: human Apaf-1 inhibition | 330,000 tested, 0.71% active | inhibition, % at 20 µM | reconstituted apoptosome caspase-3 activity, DEVD-Rh110 fluorescence | O14727; active means inhibition of at least 40% at 20 µM;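 further: plate controls were DMSO wells for no effect and DEVD-CHO caspase inhibitor wells for full effect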
#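 Assay system: Apoptosome proteins | Medium: pH 7.5 Hepes buffer with CHAPS, BSA, DTT | Also added: Cytochrome c and DEVD-Rh110 substrate | Times: 30 min plus 50 min, RT | Detection: Rhodamine 110 fluorescence at Ex 480/Em 540 nm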
# MEKK2 WT-MEK5: raises or lowers MEK5 binding to wildtype human MEKK2 PB1 domain; Q9Y2U5; bead flow cytometry, Alexa488-MEK5 binding to MEKK2 WT; actives lie on both sides; binding response (% of control), % at 10 µM; 290,000 tested, 1.1% active; AID 1531; in the data active means binding response below about 67% or above about 130%; inconclusive means no clear call, values can overlap the other calls; inactive means in between
# * marks the source's active call; other numbers are inactive results; u = inconclusive; x = not tested or not shown; [ ] = dose if it differs, or a comment.
SMILES,MEKK3 PB1 HTS,DSG3 Ab inh,MEKK2mut PB1 HTS,UBC13 inh,Apaf1 inhib,MEKK2 WT-MEK5
Cc1cn(C2CCCCO2)c(=O)[nH]c1=O (stereo not drawn),x,94,x,x,x,x
CC1=NN(c2ccc(C(=O)O)cc2)C(=O)/C1=C/c1ccc(-c2ccccc2F)o1,104,98,3,-34,58*,102
O=C1c2ccccc2C(=O)N1Cc1nn2c(-c3ccc(Cl)cc3)nnc2s1,98,59*,0,-6,3,92
CCc1cc(C(=O)N2CCCC(CO)(Cc3ccc(F)cc3)C2)n(C)n1 (stereo not drawn),101,98,1,-6,14,103
CCCC[n+]1ccn(C2=C([O-])c3ccccc3C(=O)/C2=N\S(=O)(=O)c2ccccc2)c1,108,x,5,-114,59*,111
c1ccc(-c2nnc3oc(-c4cccs4)nn23)cc1,x,104,x,x,x,x
CCCCN1C2CCCC1CC(NC(=O)c1cccc(OC)c1)C2 (stereo not drawn),106,102,4,8,-15,110
Cc1ccc(NP(=O)(c2ccc(N(C)C)cc2NC(=O)c2cccs2)N2CCOCC2)cc1Cl (stereo not drawn),96,85*,-1,11,15,86
CC(C)Oc1ccc(CNC(=O)CC(c2ccccc2)c2cc(Cl)ccc2O)cc1 (stereo not drawn),92,98,-2,13,13,91
Cc1cc(-c2ccc([N+](=O)[O-])cc2)cc(C)n1,x,98,x,x,x,x
COc1ccc(S(=O)(=O)NCCN2CCOCC2)cc1[N+](=O)[O-],0.0*[inhibitor],97,-32,-1,2,-11*[inhibitor]
Oc1ccccc1C=NCCN=Cc1ccccc1O,104,110,2,11,-6,93
Cc1ccc2[nH]c3c(N4CCN(Cc5ccccc5)CC4)ncnc3c2c1,111,108,1,12,17,105
CCCCCC(=O)Nc1sc(C)c(C)c1C#N,101,100,9,14,0,100
Cc1ccc(F)c(NC(=S)Nc2cccc3ccccc23)c1,100,x,5,-30,78*,98
CCOc1ccc2nc(Cl)c(C3CC(c4ccco4)=NN3S(C)(=O)=O)cc2c1 (stereo not drawn),90,95,0,-7,6,7.0*
CC(C)=CCC[C@](C)(O[C@@H]1O[C@H](CO[C@@H]2O[C@H](CO)[C@@H](O)[C@H](O)[C@H]2O)[C@@H](O)[C@H](O)[C@H]1O)C1CC[C@]2(C)C1C(=O)CC1[C@@]3(C)CC[C@H](O[C@H]4O[C@@H](CO)[C@H](O)[C@@H](O)[C@@H]4O)C(C)(C)C3CC[C@]12C (stereo partly drawn),x,94,x,5,2,x
Cc1nc2cc(NC(=O)c3ccc(S(=O)(=O)N(C)c4ccccc4)cc3)ccc2o1,87,118,-4,3,2,83
Cc1cc(NS(=O)(=O)c2ccc(NC(=O)CSc3nc4ncc(Cl)cc4[nH]3)cc2)nc(C)n1,96,104,9,8,-21,-4.0*
CC(=O)OCC1O[C@@H](O[C@@H]2C[C@H]3C(C)(C)[C@H](OC(C)=O)CC[C@]3(C)[C@H]3CC[C@]45C[C@]4(CC[C@H]5[C@@H](C)C[C@@H](O)[C@H](O)C(C)(C)O)[C@@]32C)[C@H](O)[C@@H](O)[C@@H]1O (stereo partly drawn),95,x,5,93*,25,99
COC(=O)c1ccc(NC(=O)CSc2nncn2-c2ccccn2)cc1,0.0*[inhibitor],106,-24,4,7,-11*[inhibitor]
COC1=C/C(=C/c2c(N)n3nc(CC(=O)N4CCCC4)sc3nc2=O)C=CC1=O,94,u,0,-36,7,91
CN1CCN(S(=O)(=O)c2cccc(C(=O)NCCOc3ccccc3F)c2)CC1,107,x,9,11,16,109
CN1CCCN(C(=O)CSc2ccccc2)CC1,103,98,5,6,-16,107
NC(=O)[C@H](Cc1cc2ccccc2s1)NC(=O)[C@@H]1CC2(CC(c3cccc(NC(=O)[C@@H]4CCC(=O)N4)c3)=NO2)CN1C(=O)/C=C/Sc1ccccc1 (stereo partly drawn),101,99,-4,-38,37,99
SMILES,MEKK3 PB1 HTS,DSG3 Ab inh,MEKK2mut PB1 HTS,UBC13 inh,Apaf1 inhib,MEKK2 WT-MEK5
C/C(=N\NC(=O)Cc1ccccc1)c1cccs1,95,78*,-3,5,-12,93
CSCCC(NC(=O)C12CC3CC(CC(C3)C1)C2)C(=O)OCC(=O)c1ccc(C)cc1 (stereo not drawn),104,53*,1,6,-6,104
COc1ccc2c(c1)c1ncn(CCN3CCCC3)c(=O)c1n2C,102,102,0,1,7,102
CC(C)Cc1nnc(NC(=O)CCc2c[nH]c3ccccc23)s1,89,78,-2,-12,18,91
COc1ccc(C(=O)N2CCN(c3cccc(C)c3C)CC2)cc1S(=O)(=O)NC1CC1,x,101,x,4,19,x
O=C(NCc1ccccc1Cl)C1CCCN1C(=O)Nc1ccccc1 (stereo not drawn),109,91,8,-4,-1,113
Cc1cc(C)n(-c2nnc(C)n2/N=C/c2ccco2)n1,104,97,-1,2,0,93
CC(C)(C)NS(=O)(=O)c1ccc(CCC(=O)Nc2ccc3c(c2)OCCO3)cc1,104,97,-1,0,5,100
Cn1nc(C(=O)Nc2ccc(S(=O)(=O)N3CCOCC3)cc2)c2ccccc2c1=O,100,84*,0,6,9,98
Clc1ccc2c(N/N=C/c3ccccc3Br)ccnc2c1,70*[inhibitor],133,-2,5,1,85
CCOC(=O)c1c(/N=C/c2cccc([N+](=O)[O-])c2O)sc(C)c1C,99,83,1,-45,7,101
CN(CC(=O)Nc1ccccc1Cl)C(=O)Cn1cc(C(F)(F)F)cc(Cl)c1=O,x,96,x,-1,4,x
COc1cccc(NC(=O)c2ccc(-c3ccc([N+](=O)[O-])cc3)o2)c1,94,84*,-18,0,2,74
N#CC1=C(N)OC2=C(CCc3ccccc32)C1c1ccccc1Cl (stereo not drawn),144*,112,1,2,9,105
O=C(COC(=O)/C=C/c1ccc(F)cc1)Nc1ccccc1-c1ccccc1,69*[inhibitor],93,-2,6,3,96
COc1ccc(C(=O)CSc2nc(=O)n3ccc(C)cc3n2)cc1,x,57*,x,x,x,x
CCc1cccc(CC)c1NC(=S)/C(=C(\[O-])c1ccc(Cl)s1)[n+]1ccccc1,98,96,0,-17,15,98
COc1ccc(N2CCN(C(=O)COC(=O)/C=C/c3ccc(OC(F)F)cc3)CC2)cc1,x,90*,x,-11,0,x
O=c1[nH]c(=S)[nH]c2nc(-c3cccs3)cc(C(F)(F)F)c12,103,71*,3,-8,2,103
CCOc1ccc(CN2CCN(CC(O)Cn3c4ccccc4c4ccccc43)CC2)cc1 (stereo not drawn),104,135,9,13,23,138*
